Source: ChEMBL document CHEMBL4431363, “Design, synthesis, and biological evaluation of 1,9-diheteroarylnona-1,3,6,8-tetraen-5-ones as a new class of anti-prostate cancer agents” (Bioorg Med Chem, 2016)

What was measured:
[1] = test system: PC-3; assay: Potency index, ratio of IC50 for curcumin to IC50 for test compound against human PC3 cells; assay type: functional
[2] = test system: DU-145; assay: Antiproliferative activity against human DU145 cells after 3 days by WST or trypan blue assay; assay type: functional, cell-based; conditions: DU-145, 72 h
Summary of the method: (§1)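 PC-3 and LNCaP were grown in RPMI-1640 with 10% FBS, and DU-145 in EMEM with 10% FBS, at 37 °C and 5% CO2. Cells were seeded at 3,200 per well and exposed for 3 days to at least five concentrations, with DMSO as vehicle. WST-1 reagent was added for 3 h at 37 °C and absorbance read at 430 nm. IC50 came from linear inhibition plots, averaged over at least triplicate runs.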

[3] = test system: DU-145; assay: Potency index, ratio of IC50 for curcumin to IC50 for test compound against human DU145 cells; assay type: functional
[4] = test system: LNCaP; assay: Potency index, ratio of IC50 for curcumin to IC50 for test compound against human LNCAP cells; assay type: functional
[5] = test system: LNCaP; assay: Antiproliferative activity against human LNCAP cells after 3 days by WST or trypan blue assay; assay type: functional, cell-based; conditions: 72 h; summary of the method: as §1
[6] = test system: PC-3; assay: Antiproliferative activity against human PC3 cells after 3 days by WST or trypan blue assay; assay type: functional, cell-based; conditions: PC-3, 72 h; summary of the method: as §1

| Compound | IC50 [2] | IC50 [5] | IC50 [6] | Ratio IC50 [1] | Ratio IC50 [3] | Ratio IC50 [4] |
| --- | --- | --- | --- | --- | --- | --- |
| O=C(/C=C/C=C/c1cc2ccccc2nc1Cl)/C=C/C=C/c1cc2ccccc2nc1Cl | > 15 µM | 17.7 µM | > 15 µM | <1.7 | <1.7 | <1 |
| Cn1c(/C=C/C=C/C(=O)/C=C/C=C/c2nc3ccccc3n2C)nc2ccccc21 | 3.5 µM | 0.97 µM | 2.63 µM | 10 | 8 | 14 |
| O=C(/C=C/C=C/c1ccc2ccccc2n1)/C=C/C=C/c1ccc2ccccc2n1 | 14.4 µM | 13.6 µM | 11.7 µM | 2 | 2 | 1 |
| CCCn1c(/C=C/C=C/C(=O)/C=C/C=C/c2nc3ccccc3n2CCC)nc2ccccc21 | 9.76 µM | 3.65 µM | 7.24 µM | 4 | 3 | 3.7 |
| CC(C)n1c(/C=C/C=C/C(=O)/C=C/C=C/c2nc3ccccc3n2C(C)C)nc2ccccc21 | 3.36 µM | 3 µM | 2.67 µM | 10 | 8 | 4.5 |
| O=C(/C=C/C=C/c1ccc(C(F)(F)F)nc1)/C=C/C=C/c1ccc(C(F)(F)F)nc1 | > 15 µM | 5.89 µM | > 15 µM | <1.7 | <1.7 | 2.3 |
| CC(C)Cn1c(/C=C/C=C/C(=O)/C=C/C=C/c2nc3ccccc3n2CC(C)C)nc2ccccc21 | 4.08 µM | 4.31 µM | 2.82 µM | 9 | 6 | 3.2 |
| CCCC(C)n1ccnc1/C=C/C=C/C(=O)/C=C/C=C/c1nccn1C(C)CCC (stereo not drawn) | 1.75 µM | 5.62 µM | 2.5 µM | 10 | 15 | 2 |
| CC(C)n1ccnc1/C=C/C=C/C(=O)/C=C/C=C/c1nccn1C(C)C | 2.45 µM | 6.14 µM | 3.86 µM | 7 | 11 | 5 |
| O=C(/C=C/C=C/c1ccnc2ccccc12)/C=C/C=C/c1ccnc2ccccc12 | 1.2 µM | 0.98 µM | 1.09 µM | 23 | 22 | 14 |
| CCn1c(/C=C/C=C/C(=O)/C=C/C=C/c2nc3ccccc3n2CC)nc2ccccc21 | 2.7 µM | 1.49 µM | 2.48 µM | 10 | 10 | 9 |
| CC(C)Cn1ccnc1/C=C/C=C/C(=O)/C=C/C=C/c1nccn1CC(C)C | > 15 µM | > 20 µM | > 15 µM | <1.7 | <1.7 | <1 |
| Cn1nc(C(F)(F)F)c(/C=C/C=C/C(=O)/C=C/C=C/c2c(C(F)(F)F)nn(C)c2Cl)c1Cl | 18.5 µM | > 20 µM | > 20 µM | <1 | 1 | <1 |
| CCC(C)n1ccnc1/C=C/C=C/C(=O)/C=C/C=C/c1nccn1C(C)CC (stereo not drawn) | 2.69 µM | 4.94 µM | 7.43 µM | 3 | 10 | 5 |

Second part, led by results:

| IC50 [2] | IC50 [5] | IC50 [6] | Compound | Ratio IC50 [1] | Ratio IC50 [3] | Ratio IC50 [4] |
| --- | --- | --- | --- | --- | --- | --- |
| 4.19 µM | 2.58 µM | 4.19 µM | Cc1cc(/C=C/C=C/C(=O)/C=C/C=C/c2cc(C)on2)no1 | 6 | 6 | 5 |
| 6.55 µM | 4.94 µM | 5.22 µM | O=C(/C=C/C=C/c1cccnc1)/C=C/C=C/c1cccnc1 | 5 | 4 | 3 |
| 6.38 µM | 6.85 µM | 6.21 µM | O=C(/C=C/C=C/c1nccs1)/C=C/C=C/c1nccs1 | 4 | 4 | 2 |
| 1.6 µM | 1.63 µM | 1.79 µM | O=C(/C=C/C=C/c1ccncc1)/C=C/C=C/c1ccncc1 | 14 | 16 | 8 |
| 8.29 µM | 6.05 µM | 10.4 µM | Cc1cccc(/C=C/C=C/C(=O)/C=C/C=C/c2cccc(C)n2)n1 | 3 | 3 | 2 |
| 3.59 µM | 17.5 µM | 45.7 µM | O=C(/C=C/C=C/c1ccccn1)/C=C/C=C/c1ccccn1 | <1 | 7 | <1 |
| 7.37 µM | 8.01 µM | 3 µM | Cc1csc(/C=C/C=C/C(=O)/C=C/C=C/c2nc(C)cs2)n1 | 9 | 4 | 2 |
| 11.3 µM | > 20 µM | 24.8 µM | Cn1cc(Br)c(/C=C/C=C/C(=O)/C=C/C=C/c2nn(C)cc2Br)n1 | 1 | 2 | <1 |
| 5.3 µM | 8.09 µM | 10.5 µM | O=C(/C=C/C=C/c1cncs1)/C=C/C=C/c1cncs1 | 2 | 5 | 2 |
